# Laboratory results from ChEMBL document CHEMBL3797186, “Single Residue Substitutions That Confer Voltage-Gated Sodium Ion Channel Subtype Selectivity in the NaV1.7 Inhibitory Peptide GpTx-1” (J Med Chem, 2016).
# pIC50: −log10 of the molar value. Positions of bridges follow the written chain, without caps; N, C: chain ends. Residues, ends and D or L forms follow the SMILES beside them.
# Biological target: Sodium channel protein type 5 subunit alpha (Homo sapiens, UniProt Q14524)
# Test: Inhibition of human Nav1.5 expressed in HEK293 cells assessed as inward peak current by ion-works quattro patch clamp electrophysiology method
# Format: cell-based
# In short: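 Stable HEK293 line expressing human NaV1.5, recorded by population patch clamp on the IonWorks Quattro.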
# Sodium channel protein type 5 subunit alpha, sequence (Q14524 whole entry): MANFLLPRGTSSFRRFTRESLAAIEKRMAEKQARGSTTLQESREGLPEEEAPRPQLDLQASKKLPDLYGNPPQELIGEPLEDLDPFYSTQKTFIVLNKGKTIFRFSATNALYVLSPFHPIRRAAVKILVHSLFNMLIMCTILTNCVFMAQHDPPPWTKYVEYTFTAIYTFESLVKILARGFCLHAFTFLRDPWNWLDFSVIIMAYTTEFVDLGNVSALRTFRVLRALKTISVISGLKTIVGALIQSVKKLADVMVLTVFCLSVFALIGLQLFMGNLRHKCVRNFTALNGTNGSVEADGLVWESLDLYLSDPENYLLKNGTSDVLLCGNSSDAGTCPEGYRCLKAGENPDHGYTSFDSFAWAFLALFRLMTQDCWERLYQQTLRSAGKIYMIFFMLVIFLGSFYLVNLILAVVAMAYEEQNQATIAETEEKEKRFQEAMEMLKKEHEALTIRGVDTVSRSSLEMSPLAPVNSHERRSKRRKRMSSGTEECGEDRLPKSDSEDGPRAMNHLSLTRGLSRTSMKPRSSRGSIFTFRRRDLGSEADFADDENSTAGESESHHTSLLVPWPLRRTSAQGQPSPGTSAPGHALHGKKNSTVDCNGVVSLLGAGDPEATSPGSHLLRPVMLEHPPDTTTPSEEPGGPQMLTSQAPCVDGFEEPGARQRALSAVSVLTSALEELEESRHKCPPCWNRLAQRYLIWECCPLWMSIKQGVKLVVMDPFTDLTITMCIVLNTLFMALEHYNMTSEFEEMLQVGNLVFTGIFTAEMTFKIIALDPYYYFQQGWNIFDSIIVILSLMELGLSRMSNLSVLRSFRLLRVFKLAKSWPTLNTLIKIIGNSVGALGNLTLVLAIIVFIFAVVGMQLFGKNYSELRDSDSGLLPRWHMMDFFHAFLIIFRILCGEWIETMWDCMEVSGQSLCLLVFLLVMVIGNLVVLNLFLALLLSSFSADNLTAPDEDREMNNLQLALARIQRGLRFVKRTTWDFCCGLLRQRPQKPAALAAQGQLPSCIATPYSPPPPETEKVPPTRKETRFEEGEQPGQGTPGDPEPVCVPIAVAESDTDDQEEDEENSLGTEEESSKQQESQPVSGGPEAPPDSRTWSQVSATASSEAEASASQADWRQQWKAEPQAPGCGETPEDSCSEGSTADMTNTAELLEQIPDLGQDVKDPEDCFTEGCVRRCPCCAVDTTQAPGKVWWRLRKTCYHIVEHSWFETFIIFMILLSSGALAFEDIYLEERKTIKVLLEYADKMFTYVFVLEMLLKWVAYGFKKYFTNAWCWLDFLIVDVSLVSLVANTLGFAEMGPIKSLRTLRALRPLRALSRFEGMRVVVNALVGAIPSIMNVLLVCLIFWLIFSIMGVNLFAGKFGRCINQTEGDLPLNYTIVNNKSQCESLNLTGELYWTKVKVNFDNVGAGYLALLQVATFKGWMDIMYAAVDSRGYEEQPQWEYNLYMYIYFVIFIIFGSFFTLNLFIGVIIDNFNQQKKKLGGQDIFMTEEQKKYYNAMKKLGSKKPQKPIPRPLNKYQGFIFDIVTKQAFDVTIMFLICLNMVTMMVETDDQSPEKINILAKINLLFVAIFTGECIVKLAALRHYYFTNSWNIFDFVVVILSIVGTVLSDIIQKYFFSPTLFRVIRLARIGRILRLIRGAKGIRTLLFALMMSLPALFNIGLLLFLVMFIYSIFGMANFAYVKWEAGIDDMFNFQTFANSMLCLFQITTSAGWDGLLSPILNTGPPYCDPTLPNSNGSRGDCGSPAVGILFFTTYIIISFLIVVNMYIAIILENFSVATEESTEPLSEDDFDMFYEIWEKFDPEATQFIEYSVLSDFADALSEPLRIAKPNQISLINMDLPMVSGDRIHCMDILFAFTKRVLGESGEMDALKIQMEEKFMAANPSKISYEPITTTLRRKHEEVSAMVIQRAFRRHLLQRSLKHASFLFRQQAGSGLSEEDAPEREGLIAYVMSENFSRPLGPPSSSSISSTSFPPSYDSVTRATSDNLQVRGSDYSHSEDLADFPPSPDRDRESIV
row,SMILES,pIC50
1,CC[C@H](C)[C@@H]1NC(=O)[C@@H]2CSSC[C@@H]3NC(=O)[C@H](C(C)C)NC(=O)[C@H](CC(C)C)NC(=O)[C@H](CC(N)=O)NC(=O)[C@@H]4CCCN4C(=O)[C@H](CCCNC(=N)N)NC(=O)[C@H](CSSC[C@H](NC(=O)[C@H](CC(=O)O)NC(=O)[C@@H](N)CCCNC(=N)N)C(=O)N[C@@H](CC(C)C)C(=O)NCC(=O)N[C@@H](Cc4ccccc4)C(=O)N[C@@H](CCSC)C(=O)N[C@@H](CCCNC(=N)N)C(=O)N[C@@H](CCCCN)C(=O)N2)NC(=O)[C@H](CSSC[C@@H](C(=O)N[C@@H](CCCCN)C(=O)N[C@@H](Cc2ccc(O)cc2)C(=O)N[C@H](C(=O)N[C@@H](Cc2ccccc2)C(N)=O)C(C)C)NC(=O)[C@H](Cc2c[nH]c4ccccc24)NC(=O)[C@H](CCCCN)NC(=O)[C@H](Cc2cnc[nH]2)NC(=O)[C@H]([C@@H](C)O)NC(=O)[C@H](CCCNC(=N)N)NC(=O)[C@H](CO)NC3=O)NC(=O)[C@H](CCCCN)NC(=O)[C@H](CC(=O)O)NC(=O)[C@H](CC(N)=O)NC(=O)[C@H](CC(=O)O)NC(=O)[C@@H]2CCCN2C1=O,< 5.30
2,"CC[C@H](C)[C@@H]1NC(=O)[C@@H]2CSSC[C@@H]3NC(=O)[C@H](C(C)C)NC(=O)[C@H](CC(C)C)NC(=O)[C@H](CC(N)=O)NC(=O)[C@@H]4CCCN4C(=O)[C@H](CCCNC(=N)N)NC(=O)[C@H](CSSC[C@H](NC(=O)[C@@H](N)CC(=O)O)C(=O)N[C@@H](CC(C)C)C(=O)NCC(=O)N[C@@H](Cc4ccccc4)C(=O)N[C@@H](CCSC)C(=O)N[C@@H](CCCNC(=N)N)C(=O)N[C@@H](CCCCN)C(=O)N2)NC(=O)[C@H](CSSC[C@@H](C(=O)N[C@@H](CCCCN)C(=O)N[C@@H](Cc2ccc(O)cc2)C(=O)N[C@@H](CCCNC(=N)N)C(=O)N[C@@H](Cc2ccccc2)C(N)=O)NC(=O)[C@H](Cc2c[nH]c4ccccc24)NC(=O)[C@H](CCCCN)NC(=O)[C@H](Cc2cnc[nH]2)NC(=O)[C@H]([C@@H](C)O)NC(=O)[C@H](CCCNC(=N)N)NC(=O)[C@H](CO)NC3=O)NC(=O)[C@H](CCCCN)NC(=O)[C@H](CC(=O)O)NC(=O)[C@H](CC(N)=O)NC(=O)[C@H](CC(=O)O)NC(=O)[C@@H]2CCCN2C1=O (H-DCLGFMRKCIPDNDKCCRPNLVCSRTHKWCKYRF-NH2; disulfide 2-17, 9-23, 16-30)",< 5.30
3,"CC[C@H](C)[C@@H]1NC(=O)[C@@H]2CSSC[C@@H]3NC(=O)[C@H](C(C)C)NC(=O)[C@H](CC(C)C)NC(=O)[C@H](CC(N)=O)NC(=O)[C@@H]4CCCN4C(=O)[C@H](CCCNC(=N)N)NC(=O)[C@H](CSSC[C@H](NC(=O)[C@@H](N)CC(=O)O)C(=O)N[C@@H](CC(C)C)C(=O)NCC(=O)N[C@@H](Cc4ccccc4)C(=O)N[C@@H](CCC(=O)O)C(=O)N[C@@H](CCCNC(=N)N)C(=O)N[C@@H](CCCCN)C(=O)N2)NC(=O)[C@H](CSSC[C@@H](C(=O)N[C@@H](CCCCN)C(=O)N[C@@H](Cc2ccc(O)cc2)C(=O)N[C@H](C(=O)N[C@@H](Cc2ccccc2)C(N)=O)C(C)C)NC(=O)[C@H](Cc2c[nH]c4ccccc24)NC(=O)[C@H](CCCCN)NC(=O)[C@H](Cc2cnc[nH]2)NC(=O)[C@H]([C@@H](C)O)NC(=O)[C@H](CCCNC(=N)N)NC(=O)[C@H](CO)NC3=O)NC(=O)[C@H](CCCCN)NC(=O)[C@H](CC(=O)O)NC(=O)[C@H](CC(N)=O)NC(=O)[C@H](CC(=O)O)NC(=O)[C@@H]2CCCN2C1=O (H-DCLGFERKCIPDNDKCCRPNLVCSRTHKWCKYVF-NH2; disulfide 2-17, 9-23, 16-30)",< 5.30
